The source of these data is ChEMBL document CHEMBL1121930, “Design of more potent antagonists of the antidiuretic responses to arginine-vasopressin” (J Med Chem, 1982).

For experiment [1], the system named is Rattus norvegicus. Description: Antivasopressor effective dose is defined as the dose that reduces the response seen with 2 units of agonist to equal the response seen with 1 unit of agonist administered before antagonist. Type of experiment: functional. The gist of the method: (§1)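 Intravenous vasopressor assay in phenoxybenzamine-treated rats under urethane anesthesia, agonist USP posterior pituitary reference standard. Effective dose (nmol/kg) cuts the response to 2x units of agonist to that of 1x units given before the antagonist. pA2 = −log(effective dose / 67 mL/kg).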

Experiment [2] deals with Rattus norvegicus. Description: Effective dose is defined as the dose that reduces the response seen with 2 units of agonist to equal the response seen with 1 unit of agonist administered before antagonist. Type of experiment: functional.
The subject of experiment [3] is Rattus norvegicus. Kind of experiment: In vivo pA2 value represent the negative logarithm of the effective dose divided by the estimated volume of distribution (67 mL/kg). Type of experiment: functional, organism-based.
Experiment [4] has as its system Rattus norvegicus. Kind of experiment: Antivasopressor effective dose is expressed as the dose that reduces the response seen with 2 units of agonist to equal the response seen with 1 unit of agonist administered before antagonist. In kind it is functional. The gist of the method:
as §1

Experiment [5] relates to Rattus norvegicus. Kind of experiment: In vivo pA2 value represent the negative logarithm of the anti-vasopressor effective dose divided by the estimated volume of distribution (67 mL/kg). The note with it: read-out: pA2 (converted). Type of experiment: functional, organism-based. An outline of the steps:
as §1

For experiment [6], the system named is Rattus norvegicus. Kind of experiment: Antidiuretic effective dose is expressed as the dose that reduces the response seen with 2 units of agonist to equal the response seen with 1 unit of agonist administered before antagonist. In kind it is functional, Urine. An outline of the steps:
(§2)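 Rats under ethanol anesthesia, agonist USP posterior pituitary reference standard. Agonist injected 20 and 50 min after the antagonist. Responses at 20 min were used, or at 50 min for analogues that inhibited more then. Each antagonist was given at two doses, one above and one below the effective dose (nmol/kg). pA2 = −log(effective dose / 67 mL/kg).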

The subject of experiment [7] is Rattus norvegicus. Description: In vivo pA2 value represent the negative logarithm of the antidiuretic effective dose divided by the estimated volume of distribution (67 mL/kg). In kind it is functional, organism-based. The conditions noted are these: Urine, read-out: pA2 (converted). An outline of the steps:
as §2

The test system of experiment [8] is Rattus norvegicus. Description: Effective dose is defined as the dose that reduces the response seen with 2 units of agonist to equal the response seen with 1 unit of agonist administered before antagonist; agonist. In kind it is functional, organism-based. The conditions noted are these: filed as agonist.

Several values for one entry are separate records, joined by “and”; a condition that tells them apart may be missing. Equal values may be shown once. *1 amine or outer side, *2 acyl side, *3 side chain or, on linkers, in order; H or OH if unused. Where a SMILES comes first, the peptide text is derived from it. Bridges are numbered along the chain shown (N, C = ends). [ ]: non-standard residue; d: D form. The star is where a group is joined. X1 = O=C(CC1(S[*:2])CCCCC1)[*:1]; Propyl = CCC*; iPr = CC(C)*

Regarding `CC(C)[C@@H]1NC(=O)[C@H](Cc2ccccc2)NC(=O)[C@H](Cc2ccc(O)cc2)NC(=O)CC2(CCCCC2)SSC[C@@H](C(=O)N2CCC[C@H]2C(=O)N[C@H](CCCN=C(N)N)C(=O)NCC(N)=O)NC(=O)[C@H](CC(N)=O)NC1=O`, in the experiment on Rattus norvegicus [1], the Effective dose was determined as 1.5 nM/kg.

Regarding `CC(C)[C@@H]1NC(=O)[C@H](Cc2ccccc2)NC(=O)[C@@H](Cc2ccc(O)cc2)NC(=O)CC2(CCCCC2)SSC[C@@H](C(=O)N2CCC[C@H]2C(=O)N[C@@H](CCCN=C(N)N)C(=O)NCC(N)=O)NC(=O)[C@H](CC(N)=O)NC1=O`, the Effective dose in the experiment with Rattus norvegicus [1] was found to be 0.29 nM/kg; in the experiment on Rattus norvegicus [2], 2.2 nM/kg.

As usually defined, the pA2 is a measure of antagonist potency on a negative log scale. Take `CCOc1ccc(C[C@@H]2NC(=O)CC3(CCCCC3)SSC[C@@H](C(=O)N3CCC[C@H]3C(=O)N[C@@H](CCCN=C(N)N)C(=O)NCC(N)=O)NC(=O)[C@H](CC(N)=O)NC(=O)[C@H](C(C)C)NC(=O)[C@H](Cc3ccccc3)NC2=O)cc1` (Y(Et)FVNCPRG-NH2; linker N-5 via X1): the pA2 in the experiment on Rattus norvegicus [3] was 7.81 and 8.22. Besides, the results for the Effective dose in the experiment with Rattus norvegicus [1] and in the experiment on Rattus norvegicus [2] were 0.45 nM/kg and 1.1 nM/kg, respectively.

Take `CCOc1ccc(C[C@@H]2NC(=O)CC3(CCCCC3)SSC[C@@H](C(=O)N3CCC[C@H]3C(=O)N[C@H](CCCN=C(N)N)C(=O)NCC(N)=O)NC(=O)[C@H](CC(N)=O)NC(=O)[C@H](C(C)C)NC(=O)[C@H](Cc3ccccc3)NC2=O)cc1` (Y(Et)FVNCP[dR]G-NH2; linker N-5 via X1): the Effective dose stood at 0.88 nM/kg in the experiment with Rattus norvegicus [1] and 1.8 nM/kg with Rattus norvegicus [2].

As for `COc1ccc(C[C@@H]2NC(=O)CC3(CCCCC3)SSC[C@@H](C(=O)N3CCC[C@H]3C(=O)N[C@@H](CCCN=C(N)N)C(=O)NCC(N)=O)NC(=O)[C@H](CC(N)=O)NC(=O)[C@H](C(C)C)NC(=O)[C@H](Cc3ccccc3)NC2=O)cc1` (Y(Me)FVNCPRG-NH2; linker N-5 via X1), the Effective dose in the experiment on Rattus norvegicus [1] came to 0.23 nM/kg; in the experiment on Rattus norvegicus [2], 1.2 nM/kg.

On to `COc1ccc(C[C@@H]2NC(=O)CC3(CCCCC3)SSC[C@@H](C(=O)N3CCC[C@H]3C(=O)N[C@H](CCCN=C(N)N)C(=O)NCC(N)=O)NC(=O)[C@H](CC(N)=O)NC(=O)[C@H](C(C)C)NC(=O)[C@H](Cc3ccccc3)NC2=O)cc1` (Y(Me)FVNCP[dR]G-NH2; linker N-5 via X1), for which the results for the Effective dose in the experiment on Rattus norvegicus [4] and with Rattus norvegicus [6] were 0.54 nM/kg and 4.9 nM/kg, respectively. Moreover, the figures for the Kb in the experiment on Rattus norvegicus [5] and with Rattus norvegicus [7] were 0.00794 µM and 0.0646 µM, respectively.

With `CCCOc1ccc(C[C@@H]2NC(=O)CC3(CCCCC3)SSC[C@@H](C(=O)N3CCC[C@H]3C(=O)N[C@@H](CCCN=C(N)N)C(=O)NCC(N)=O)NC(=O)[C@H](CC(N)=O)NC(=O)[C@H](C(C)C)NC(=O)[C@H](Cc3ccccc3)NC2=O)cc1` (Y(Propyl)FVNCPRG-NH2; linker N-5 via X1), the Effective dose in the experiment with Rattus norvegicus [1] was found to be 0.51 nM/kg; with Rattus norvegicus [2] it was 1.7 nM/kg.

For `CC(C)Oc1ccc(C[C@@H]2NC(=O)CC3(CCCCC3)SSC[C@@H](C(=O)N3CCC[C@H]3C(=O)N[C@@H](CCCN=C(N)N)C(=O)NCC(N)=O)NC(=O)[C@H](CC(N)=O)NC(=O)[C@H](C(C)C)NC(=O)[C@H](Cc3ccccc3)NC2=O)cc1` (Y(iPr)FVNCPRG-NH2; linker N-5 via X1), the Effective dose in the experiment with Rattus norvegicus [1] was 0.28 nM/kg; in the experiment on Rattus norvegicus [2], 1.6 nM/kg.

Regarding `CC(C)Oc1ccc(C[C@@H]2NC(=O)CC3(CCCCC3)SSC[C@@H](C(=O)N3CCC[C@H]3C(=O)N[C@H](CCCN=C(N)N)C(=O)NCC(N)=O)NC(=O)[C@H](CC(N)=O)NC(=O)[C@H](C(C)C)NC(=O)[C@H](Cc3ccccc3)NC2=O)cc1` (Y(iPr)FVNCP[dR]G-NH2; linker N-5 via X1), the Effective dose with Rattus norvegicus [1] came to 0.46 nM/kg; in the experiment with Rattus norvegicus [2] it was 2.2 nM/kg.

As to `CC(C)[C@@H]1NC(=O)[C@H](Cc2ccccc2)NC(=O)[C@H](Cc2ccc(O)cc2)NC(=O)CC2(CCCCC2)SSC[C@@H](C(=O)N2CCC[C@H]2C(=O)N[C@@H](CCCN=C(N)N)C(=O)NCC(N)=O)NC(=O)[C@H](CC(N)=O)NC1=O` (stereo in doubt) [listing 1 of 2 here], in the experiment with Rattus norvegicus [1], the Effective dose was 0.76 nM/kg.

With `CC(C)[C@@H]1NC(=O)[C@H](Cc2ccccc2)NC(=O)[C@H](Cc2ccc(O)cc2)NC(=O)CC2(CCCCC2)SSC[C@@H](C(=O)N2CCC[C@H]2C(=O)N[C@@H](CCCN=C(N)N)C(=O)NCC(N)=O)NC(=O)[C@H](CC(N)=O)NC1=O` (stereo in doubt) [listing 2 of 2 here], the Effective dose entry in the experiment on Rattus norvegicus [8] is “Agonist”.

As to `CC(C)[C@@H]1NC(=O)[C@H](Cc2ccccc2)NC(=O)[C@H](Cc2ccc(O)cc2)NC(=O)CC2(CCCCC2)SSC[C@@H](C(=O)N2CCC[C@H]2C(=O)N[C@@H](CCCN=C(N)N)C(=O)NCC(N)=O)NC(=O)[C@H](CC(N)=O)NC1=O` (stereo in doubt; 9), the results for the Effective dose with Rattus norvegicus [1] and with Rattus norvegicus [2] were 0.6 nM/kg and 6.3 nM/kg, respectively.
